# Experimental data reported in ChEMBL document CHEMBL1128437, “Derivatives of 17-phenyl-18,19,20-trinorprostaglandin F2 alpha isopropyl ester: potential antiglaucoma agents” (J Med Chem, 1995).
# Key:
# Felis catus [1] = organism: Felis catus; experiment: The maximal difference in […] pupil diameter between treated and control eyes. The effect was tested in cats at a dose of 1.0 (ug/eye); format: functional
# Outline: (§1)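 Trained female cats, 2–3 kg, were dosed unilaterally with one 20 µL topical drop of drug in 0.9% NaCl/0.5% polysorbate 80, with vehicle in the contralateral eye. Horizontal pupil diameter was measured with a millimetre ruler under constant 10 lux illumination before dosing and at 1, 3, 6 and 23 h. Reported as maximal treated–control difference or as area between curves, per animal.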
# Monkey [2] = experiment: The maximal difference in Intraocular Pressure (IOP) measured in treated and control eyes. The effect was tested in monkey at a dose of 3.0 (ug/eye); format: functional, Cercopithecidae
# Outline: (§2)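 Cynomolgus monkeys trained for IOP measurement were sedated with ketamine (2–3 mg/kg) for transport and seated in restraint chairs under oxibuprocain local anaesthesia. One eye received a 10 µL drop of drug in 0.9% NaCl/0.5% polysorbate 80; the fellow eye received vehicle. IOP was read by pneumatonometer calibrated for monkey eyes before dosing and at 1, 2, 4 and 6 h. Matched-pair t test, n = 6.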
# Monkey [3] = experiment: The maximal difference in Intraocular Pressure (IOP) measured in treated and control eyes. The effect was tested in monkey at a dose of 1.0 (ug/eye); format: functional, Cercopithecidae; outline: as §2
# Felis catus [4] = organism: Felis catus; experiment: The maximal difference in Intraocular Pressure (IOP) between treated and control eyes. The effect was tested in cats at a dose of 1.0 (ug/eye); format: functional
# Outline: (§3)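 Domestic female cats, 2–3 kg, trained for IOP measurement. One eye received a topical drop (20 µL) of drug in 0.9% NaCl with 0.5% polysorbate 80; the other eye received vehicle. IOP was read by pneumatonometer under oxibuprocain local anaesthesia before dosing and at 1, 3, 6 and 23 h. The maximal treated-minus-control difference was taken. Area between curves is the treated-eye AUC minus control-eye AUC, per animal.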
# Felis catus [5] = organism: Felis catus; experiment: The mean ocular irritation in the treated eyes. An arbitrary scale of from 0 to 3 was used, 0 indicates absence of irritation and 3 complete closure of the lids. The effect was tested in cats at a dose of 1.0 (ug/eye); format: functional
# Outline: (§4)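 Ocular irritation was scored in the treated eye of trained female cats, 2–3 kg. Drug was given as one topical 20 µL drop in 0.9% NaCl with 0.5% polysorbate 80. The contralateral eye got vehicle only.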
# Monkey [6] = experiment: The mean area between curves for Intraocular Pressure (IOP) measured in treated and control eyes. The effect was tested in monkey at a dose of 3.0 (ug/eye); format: functional, Cercopithecidae; outline: as §2
# Oryctolagus cuniculus [7] = organism: Oryctolagus cuniculus; experiment: The maximal difference in conjunctival hyperemia between treated and control eyes. The effect was tested in rabbit at a dose of 0.5 (ug/eye)
# Oryctolagus cuniculus [8] = organism: Oryctolagus cuniculus; experiment: The mean area between curves for conjunctival hyperemia between treated and control eyes. The effect was tested in rabbit at a dose of 0.5 (ug/eye)
# Felis catus [9] = organism: Felis catus; experiment: The mean area between curves for Intraocular Pressure (IOP) measured in treated and control eyes. The effect was tested in cats at a dose of 1.0 (ug/eye); format: functional; outline: as §3
# Felis catus [10] = organism: Felis catus; experiment: The mean area between curves for pupil diameter between treated and control eyes. The effect was tested in cats at a dose of 1.0 (ug/eye); format: functional; outline: as §1
# Monkey [11] = experiment: The mean area between curves for Intraocular Pressure (IOP) measured in treated and control eyes. The effect was tested in monkey at a dose of 1.0 (ug/eye); format: functional, Cercopithecidae; outline: as §2
# Felis catus [12] = organism: Felis catus; experiment: The mean ocular irritation in the treated eyes. An arbitrary scale of from 0 to 3 was used, 0 indicates absence of irritation and 3 complete closure of the lids. The effect was tested in cats at a dose of 3.0 (ug/eye); format: functional; outline: as §4
# Felis catus [13] = organism: Felis catus; experiment: 66 The maximal difference in Intraocular Pressure (IOP) between treated and control eyes. The effect was tested in cats at a dose of 3.0 (ug/eye); format: functional; outline: as §3
# Felis catus [14] = organism: Felis catus; experiment: The mean area between curves for Intraocular Pressure (IOP) measured in treated and control eyes. The effect was tested in cats at a dose of 3.0 (ug/eye); format: functional; outline: as §3
# Felis catus [15] = organism: Felis catus; experiment: The maximal difference in […] pupil diameter between treated and control eyes. The effect was tested in cats at a dose of 3.0 (ug/eye); format: functional; outline: as §1
# Felis catus [16] = organism: Felis catus; experiment: The mean area between curves for pupil diameter between treated and control eyes. The effect was tested in cats at a dose of 3.0 (ug/eye); format: functional; outline: as §1
# Monkey [17] = experiment: The maximal difference in Intraocular Pressure (IOP) measured in treated and control eyes. The effect was tested in monkey at a dose of 10.0 (ug/eye); format: functional, Cercopithecidae; outline: as §2
# Felis catus [18] = organism: Felis catus; experiment: The maximal difference in Intraocular Pressure (IOP) between treated and control eyes. The effect was tested in cats at a dose of 3.0 (ug/eye); format: functional; outline: as §3
# Oryctolagus cuniculus [19] = organism: Oryctolagus cuniculus; experiment: The maximal difference in conjunctival hyperemia between treated and control eyes. The effect was tested in rabbit at a dose of 0.1 (ug/eye)
# Monkey [20] = experiment: The mean area between curves for Intraocular Pressure (IOP) measured in treated and control eyes. The effect was tested in monkey at a dose of 10.0 (ug/eye); format: functional, Cercopithecidae; outline: as §2
# Oryctolagus cuniculus [21] = organism: Oryctolagus cuniculus; experiment: The mean area between curves for conjunctival hyperemia between treated and control eyes. The effect was tested in rabbit at a dose of 0.1 (ug/eye)
# Felis catus [22] = organism: Felis catus; experiment: The maximal difference in Intraocular Pressure (IOP) between treated and control eyes. The effect was tested in cats at a dose of 10.0 (ug/eye); format: functional; outline: as §3
# Felis catus [23] = organism: Felis catus; experiment: The mean area between curves for Intraocular Pressure (IOP) measured in treated and control eyes. The effect was tested in cats at a dose of 10.0 (ug/eye); format: functional; outline: as §3
# Felis catus [24] = organism: Felis catus; experiment: The mean ocular irritation in the treated eyes. An arbitrary scale of from 0 to 3 was used, 0 indicates absence of irritation and 3 complete closure of the lids. The effect was tested in cats at a dose of 10.0 (ug/eye); format: functional; outline: as §4
# Felis catus [25] = organism: Felis catus; experiment: The maximal difference in […] pupil diameter between treated and control eyes. The effect was tested in cats at a dose of 10.0 (ug/eye); format: functional; outline: as §1
# Felis catus [26] = organism: Felis catus; experiment: The mean area between curves for pupil diameter between treated and control eyes. The effect was tested in cats at a dose of 10.0 (ug/eye); format: functional; outline: as §1
# Monkey [27] = experiment: The maximal difference in Intraocular Pressure (IOP) between treated and control eyes. The effect was tested in monkey at a dose of 3.0 (ug/eye); format: functional, Cercopithecidae; outline: as §2
Structure (SMILES),Pmax (Felis catus [1]) [mm],Imax (Monkey [2]) [mmHg],Imax (Felis catus [4]) [mmHg],Irritation (Felis catus [5]) [arbitrary units],I ABC (Monkey [6]),Hmax (Oryctolagus cuniculus [7]),H ABC (Oryctolagus cuniculus [8]),I ABC (Felis catus [9]),P ABC (Felis catus [10]),Irritation (Felis catus [12]) [arbitrary units],I ABC (Felis catus [14]),Pmax (Felis catus [15]) [mm],P ABC (Felis catus [16]),Imax (Felis catus [18]) [mmHg],also measured
CC(C)OC(=O)CCC/C=C\C[C@@H]1[C@@H](/C=C/[C@@H](O)CCc2ccccc2)[C@H](O)C[C@@H]1O,< 9.7,-2.9,2.7,0,-5.9,<1.5,<-4,<36.9,-126,–,–,–,–,–,Imax (Monkey [3]): <-3.3 mmHg; I ABC (Monkey [11]): <-5.8
CC(C)OC(=O)CCC/C=C\C[C@@H]1[C@@H](/C=C/[C@@H](O)CCc2ccc(-c3ccsc3)cc2)[C@H](O)C[C@@H]1O,-1,–,<-4,0.2,–,0.3,<0.8,-63.2,-3.3,0.6,<-66,< -1.2,<-9.2,–,Imax (Felis catus [13]): -5 mmHg
CC(C)OC(=O)CCC/C=C\C[C@@H]1[C@@H](/C=C/[C@@H](O)CCc2ccc(-c3ccccc3)cc2)[C@H](O)C[C@@H]1O,< -1.5,<0.8,-1,0.8,3,<0.4,1.2,-10,<-18.3,1.6,<-99.3,-0.8,<-4.9,<-6,Imax (Monkey [17]): <1.4 mmHg; Hmax (Oryctolagus cuniculus [19]): 0.2; I ABC (Monkey [20]): <6.1; H ABC (Oryctolagus cuniculus [21]): 0.2
Cc1ccc(CC[C@H](O)/C=C/[C@@H]2[C@@H](C/C=C\CCCC(=O)OC(C)C)[C@@H](O)C[C@H]2O)cc1,< -3.5,<-1.6,-1,0.2,-3.8,<1.5,4.4,-4.3,<-46,0,-28,< -6,<-73,-1.3,Imax (Monkey [17]): -1.5 mmHg; I ABC (Monkey [20]): -3.5
Cc1cccc(CC[C@H](O)/C=C/[C@@H]2[C@@H](C/C=C\CCCC(=O)OC(C)C)[C@@H](O)C[C@H]2O)c1,< -6.8,<-0.6,-1,0.3,-0.1,<1.6,<4.9,-17,<-85,0.1,8,< -8.3,<-122,1.2,Imax (Felis catus [22]): 2.3 mmHg; I ABC (Felis catus [23]): 14.1; Imax (Monkey [3]): <-2.5 mmHg; Irritation (Felis catus [24]): 0 arbitrary units; Pmax (Felis catus [25]): < -8.8 mm; P ABC (Felis catus [26]): <-149; I ABC (Monkey [11]): -3.6
CC(C)OC(=O)CCC/C=C\C[C@@H]1[C@@H](/C=C/[C@@H](O)CCc2ccc(-c3ccco3)cc2)[C@H](O)C[C@@H]1O,–,–,–,–,0.5,-0.1,-0.2,–,–,0.6,-76.1,-0.6,-6,<-5,Imax (Monkey [27]): 0.3 mmHg
CC(C)OC(=O)CCC/C=C\C[C@@H]1[C@@H](/C=C/[C@H](O)CCc2ccc(Br)cc2)[C@H](O)C[C@@H]1O,< -2.2,–,-1,0.5,–,<0.7,0.6,-14,-27,0.2,<-17,-0.7,-2.2,<-2,Imax (Felis catus [22]): <-2 mmHg; I ABC (Felis catus [23]): -10; Irritation (Felis catus [24]): 0 arbitrary units; Pmax (Felis catus [25]): < -2.3 mm; P ABC (Felis catus [26]): -23; Hmax (Oryctolagus cuniculus [19]): 0.2; H ABC (Oryctolagus cuniculus [21]): 0.3
